Experiment: Toxicity liver stage against HepG2, at 10uM
Type: cell-based
Set-up: test concentration 10 uM, cell line HepG2-A16-CD81EGFP
Details: human, HepG2-A16-CD81EGFP cells; read-out: INHIBITION
Procedure, shortened: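 Uninfected HepG2-A16-CD81EGFP cells, 3 × 10^3 per well, 1536-well, plated on prespotted compound at 10 μM final, parasite-free screening media added to match infected plates; puromycin 10 μM positive, DMSO 0.5% negative; run in parallel with 48 h PbLuc assay at 37 °C, 5% CO2; viability by CellTiter-Glo luminescence, normalized to controls.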

SMILES | cytotoxicity at 10 µM
Cc1csc2ncc(-c3ccnc(N4CCC[C@H](C(N)=O)C4)n3)c(=O)n12 | -13.3%
CC(=O)N1CCCC1C(=O)NCCOc1cc(C)cc(C)c1 (stereo unspecified) | -10.5%
OCc1csc(N2CCCC(COc3cccc(F)c3)C2)n1 (stereo unspecified) | -0.176%
OCCCN1CCCC1c1cccc(Br)c1 (stereo unspecified) | 5.71%
N[C@H]1CCCN(C(=O)c2cnc(COc3ccccc3)nc2O)C1 | 1.67%
COc1ccc(OCC(O)CN2CCN(c3nccs3)CC2)cc1 (stereo unspecified) | -3.82%
CC(C)N1CCc2[nH]nc(C(=O)N3CCOCC3)c2C1 | -1.6%
Cc1cnc(C(=O)N2C[C@@H]3CN(CC4CCCC4)CCO[C@@H]3C2)cn1 | -2.76%
CSCC(CCO)NC(=O)c1cccc(F)c1Cl (stereo unspecified) | 11.7%
Cc1nccc(C(=O)N2CCCN(Cc3cnn(C(C)C)c3)CC2)n1 | -0.239%
CCC(O)CN1CCN(C(=O)c2csc(COC)n2)CC1 (stereo unspecified) | 7.72%
CCC1(C)Cc2ccccc2-c2nc(NCCCO)nc(O)c21 (stereo unspecified) | 5.42%
COc1ccccc1OC(C)CNC(=O)c1cnc[nH]1 (stereo unspecified) | 1.57%
Cc1cc(O)ncc1NS(=O)(=O)c1cccc(F)c1F | 0.753%
Cc1nc(CN2CCO[C@@H]3CN(Cc4nccs4)C[C@@H]3C2)cs1 | 4.8%
CC(CO)CN(Cc1ccccc1)Cc1c[nH]cn1 (stereo unspecified) | 6.04%
CC(C)(C)C(=O)N1CCN(CCOc2cccc(C#N)c2)CC1 | 3.53%
Cn1cc(C(=O)NC(Cn2cccn2)C(C)(C)C)cn1 (stereo unspecified) | -6.36%
CCn1c(CN2CCCC(Cn3cncn3)C2)nc2c(F)cccc21 (stereo unspecified) | 6.49%
CC(C)c1cc(NCC(C)N2CCCC2)n2nccc2n1 (stereo unspecified) | -12.4%
CC(=O)N[C@@H]1CN(Cc2ccccc2C#N)C[C@H]1c1ccc(C)cc1 | -4.27%
Cc1cc(O)cc(=O)n1CCCC(=O)Nc1n[nH]c2cc(Br)ccc12 | -16.2%
COCCc1noc(CN2CCCC2c2c(C)nn(C)c2OC)n1 (stereo unspecified) | -2.36%

SMILES | cytotoxicity at 10 µM
N#Cc1cccc(C(=O)N2CCn3c(Cn4cncn4)cnc3C2)c1 | 7.42%
Cc1ccc(CNC(=O)C2=NOC3(CCCNC3)C2)cc1 (stereo unspecified) | 1.33%
O=C(NCC1(N2CCOCC2)CCSC1)Nc1cn[nH]c1 (stereo unspecified) | 9.37%
Cc1cnc(C)c(-c2cc(O)c3c(c2)CN(c2ncccn2)CCO3)n1 | 6.13%
c1cc(CN2CCCC3(CCN(CC4CCCO4)CC3)C2)n[nH]1 (stereo unspecified) | -101%
CC(C)c1cc(NC2CCN(C(=O)N3CCCC3)CC2)ncn1 | 10.2%
CC(C)(C)CCCC(=O)NS(=O)(=O)CC1CC1 | -6.19%
OCCN1CCOC2(CCCN(c3cccc(F)c3)C2)C1 (stereo unspecified) | 2.01%
NC(=O)N1CCC2(CCN(Cc3ccccn3)C2=O)C1 (stereo unspecified) | 3.39%
Cc1cccnc1NC(=O)C(C)Cn1nc(C(F)(F)F)cc1C (stereo unspecified) | 5.89%
CC(C)=CCC1(CO)CCCN(S(=O)(=O)N2CCCC2)C1 (stereo unspecified) | -3.38%
Clc1ccc(-c2nnc([C@H]3CCN(C4CCCCC4)C3)o2)cc1 | -120%
CN(C)c1nc(N)nc(CN2CCCC2c2cccs2)n1 (stereo unspecified) | 5.21%
CS(=O)(=O)CCCNC1CCCN(Cc2noc(C3CC3)n2)C1 (stereo unspecified) | 1.15%
O=C(CCc1cc2n(n1)CCCN(Cc1ccccc1F)C2)NC1CC1 | -12.8%
Cc1nc(CNC(=O)N2CCN(c3ccc(Cl)cn3)CC2)no1 | -13.1%
O=C(Nc1ccc(Cl)cn1)c1cncc(C2CCNCC2)n1 | -13.5%
CSCCCN1CCCC1c1noc(C)n1 (stereo unspecified) | -7.59%
Cc1cc(C)cc(CNc2ccc(C(=O)NC(C)CO)cc2)c1 (stereo unspecified) | -5.48%
COc1ccc2[nH]cc(C(=O)N3CC[C@H](CO)[C@@H](O)C3)c(=O)c2c1 | 1.26%
CN(C)c1ccc(CC(=O)N2CCOCC(O)C2)cc1 (stereo unspecified) | 13.3%
CCCn1nnnc1CN(C)C(C)c1ccc(C)cc1 (stereo unspecified) | -3.21%
CN(Cc1ccccn1)C(=O)Nc1cc(C(F)(F)F)c[nH]c1=O | 8.36%

SMILES | cytotoxicity at 10 µM
Cn1cccc1C(=O)NC1(C(=O)NCC2CC2)CCCC1 | -3.29%
O=C(CCN1CCOCC1)Nc1cccc(CNCc2ccsc2)c1 | -4.66%
CC1=C(c2ccc(C(C)C)cc2)S(=O)(=O)N=C1N1CCc2ccccc21 | -16.8%
COc1cc(C#N)ccc1OCC(=O)N(C1CC1)C(C)c1ccco1 (stereo unspecified) | 1.18%
O=C(c1csc(I)c1)N1CCc2c(ncn2C2CC2)C1 | 7.21%
CCC(NC(=O)CC(F)(F)F)c1ccccc1OCC(=O)N1CCCC1 (stereo unspecified) | 0.145%
c1csc(C2(NCc3csc(C4CC4)n3)CCCC2)n1 | -3.75%
Cc1[nH]c2nc(CNc3ccccc3Cl)nn2c(=O)c1C | -1.29%
CCN(C)S(=O)(=O)NCC(C)(O)c1ccsc1 (stereo unspecified) | 1.83%
Cc1[nH]c2ccc(C#N)cc2c1CCNc1ncnc2c1CCNCC2 | -11.2%
Cc1csc(CNC(=O)NCC(O)c2ccc(F)c(F)c2)n1 (stereo unspecified) | 2.51%
Cc1[nH]c2c(F)cccc2c1CC(=O)N1CCN(C2CCSCC2)CC1 | 4.82%
O=C(Cc1ccc2c(c1)OCC2)Nc1nc(C(F)(F)F)n[nH]1 | 2.98%
Cc1cc(CNc2cccc(Cl)c2C)no1 | -2.4%
N#Cc1ccccc1NC(=O)c1ccc2c(c1)OCO2 | -10.4%
Cc1ccc(-c2cnnc(NCC3CCOCC3)n2)o1 | -3.64%
CNC(=O)c1cn[nH]c1C1CCN(Cc2ccccc2F)C1 (stereo unspecified) | -30.8%
COCCN(CCOC)C(=O)c1cnn(C)c1-n1c(C)ccc1C | -144%
COC(=O)CC1CCN(C(=O)c2ccc(C)cc2)CC1 | 4.99%
Cc1nc[nH]c1CN1CCC(C2CCN(CCc3ccccc3)C2)CC1 (stereo unspecified) | -3.52%
CN(C)C(=O)N1C[C@H]2CC[C@@H](C1)N(C/C=C/c1ccc(F)cc1)C2 | -0.545%
Cc1noc(-c2ccc(N3CCCC(C(=O)O)C3)nc2)n1 (stereo unspecified) | -2.38%
CC(C)CN1CCS(=O)(=O)[C@@H]2CCN(S(=O)(=O)N(C)C)CC[C@@H]21 | 7.25%

SMILES | cytotoxicity at 10 µM
CCOCC1CN(c2ncccn2)Cc2cnn(CC3CCOCC3)c21 (stereo unspecified) | 2.97%
Cc1nn(-c2ccccc2)cc1C(=O)N1CCCC(n2cccn2)C1 (stereo unspecified) | 1.3%
CCCn1ccc(C(=O)Nc2ccc3c(c2)C(C)(C)C(=O)N3C)n1 | 8.44%
Cn1cccc1C(=O)N1CCn2cc(CN3CCCC3)nc2C1 | -72.3%
O=C1CCN(C(=O)NCC(c2ccccc2)c2ccccc2)CCN1 | -1.44%
CC(C)C[C@@H](CO)n1cc(-c2cnc(-c3ccco3)nc2)nn1 | -0.662%
C[C@@H]1CN(C(=O)C2CCS(=O)(=O)CC2)C[C@]1(C)O | -4.11%
O=c1c(S(=O)(=O)N2CCCCC2)cccn1Cc1cccnc1 | -2.56%
CN1C[C@H]2CC[C@@H](CC1=O)N2C(=O)c1ccc(-c2ccccc2)[nH]c1=O | 5.91%
COc1ccc(CN2C[C@H](OCC3CCOCC3)[C@H]3COC[C@H]32)cc1 | -9.78%
CNCC(=O)N1CCCC(c2ccnc(Nc3cnccn3)n2)C1 (stereo unspecified) | -11.6%
Cc1csc(Nc2cc(C3CCCCN3C)nc(C)n2)n1 (stereo unspecified) | 4.73%
CCc1nc(C(=O)N2CCN(CC)CC2)nn1-c1ccccc1Cl | 2.79%
CNc1ccc(Cl)cc1C(=O)N1CCC(Cn2cc(CN)nn2)CC1 | -2.37%
NC(=O)N1CCC(C(=O)NC2CCc3nccn3C2)CC1 (stereo unspecified) | -2.09%
CCc1noc(-c2ccc(SCC(=O)O)nc2)n1 | -10.9%
COCc1cccc(CNc2cnn(C(C)(C)C)c(=O)c2Cl)c1 | 59.2%
CN(CCN1CCOC1=O)CC(=O)Nc1ccc(Cl)c(C(F)(F)F)c1 | -46.5%
CNc1ccc(CC2CCCN(C(=O)c3cncnc3C)C2)nn1 (stereo unspecified) | 5.99%
COc1ncc(-c2ccc(NC(C)=O)cc2)c(OC)n1 | -8.64%
Oc1ccc(Cl)cc1CNCc1ccccc1Cl | -0.0124%
CC1CN(C)c2ccccc2CN1CCn1cncn1 (stereo unspecified) | -12.7%
Cc1nc(CN2CC(=O)N(C)c3ccccc3C2=O)no1 | -3.78%

SMILES | cytotoxicity at 10 µM
c1cncc(OCc2nnn3c2CN(Cc2ccsc2)CCC3)c1 | -4.34%
CCOCCN1Cc2cnn(C)c2C(COCC)C1 (stereo unspecified) | -62.6%
O=C(Nc1cccnc1)[C@H]1CN(Cc2nccs2)C[C@H]2OCC[C@@H]12 | 2.88%
Cc1nccnc1C1CCN(C2CCCC2O)CC1 (stereo unspecified) | -1.35%
N#Cc1cccc(N2CCC3(CCC(=O)N(CCCO)C3)CC2)n1 | 2.11%
NC(=O)C1CCN(CCc2ccc(NCc3ccoc3)cc2)CC1 | -26.2%
COCC(NC(=O)NCc1sc(C)nc1C)c1ccco1 (stereo unspecified) | 6.75%
CC(C)(C)NC(=O)N1CCC(NC(=O)Cc2cccnc2)CC1 | 0.355%
CCCn1cc(C(=O)N(C)Cc2nc(-c3ccccn3)no2)c(C)n1 | 0.334%
COCCN1C(=O)CC[C@@H]2[C@H]1CCN2Cc1cccc(C#N)c1 | -33.1%
O=C(NC1CC1)[C@H]1C[C@@H]2CCN(Cc3ccc4c(c3)OCO4)C[C@@H]2O1 | 0.782%
CC(C)c1noc(CCC(=O)NC(C)c2ccccn2)n1 (stereo unspecified) | -5.86%
Cc1cc(C(=O)N2CCCC(c3nccn3C)C2)cc(S(N)(=O)=O)c1C (stereo unspecified) | 5.5%
COc1ccc(CN2C[C@@H]3COC[C@]3(CN(C)C)C2)cc1 | -1.75%
COc1cc(CNCCc2cnn(C)c2)cc2c1OCO2 | -9.3%
O=C(c1cc(-n2cnnn2)ccc1Cl)N1CCC2(CC1)OCCO2 | -1.66%
COc1ccccc1CN1CC[C@H](c2nnc(-c3cncn3C)o2)C1 | 8.33%
C[C@H](NS(C)(=O)=O)C(=O)NCc1cc(-c2ccco2)n(CC(F)(F)F)n1 | -13%
COCCN1CCC12CCN(c1ncccn1)C2 (stereo unspecified) | 9.76%

— ChEMBL document CHEMBL4513216, “Probing the Open Global Health Chemical Diversity Library for Multistage-Active Starting Points for Next-Generation Antimalarials” (ACS Infect Dis, 2020)
